Results published in paper PMC5089614 (British Journal of Clinical Pharmacology, 2016).
Entries after “also recorded” stand apart in the source; their conditions may differ.

Assay: Safety/tolerability: adverse events graded by NCI CTCAE v4.03
Type: in vivo, human
Procedure, shortened: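 Solid tumour patients got oral test compound by hepatic group: normal 4 mg, moderate 2.3 mg, severe 1.5 mg. Dosing continued in a second part, with escalation allowed up to 4 mg. AEs were monitored from first dose until 30 days after the last dose and graded by CTCAE v4.03. Safety population was all patients with ≥1 dose. Investigators assigned relatedness.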

[1] = moderate impairment 2.3 mg (n = 15)
[2] = n = 1, not attributed to ixazomib
[3] = severe impairment 1.5 mg (n = 20)

CC(C)C[C@H](NC(=O)CNC(=O)c1cc(Cl)ccc1Cl)B(O)O [ixazomib]
Drug-related AEs, patients (all patients (N = 48)): 46% | Drug-related decreased appetite (all patients (N = 48)): 8% | Drug-related dehydration (all patients (N = 48)): 6% | Drug-related diarrhoea (all patients (N = 48)): 6% | Drug-related fatigue (all patients (N = 48)): 8% | Drug-related nausea (all patients (N = 48)): 17% | Drug-related vomiting (all patients (N = 48)): 10% | drug-related serious dehydration (all patients (N = 48)): 4% | drug-related serious dyspnoea (all patients (N = 48)): 2% | drug-related serious fall (all patients (N = 48)): 2% | drug-related serious oesophageal ulcer (all patients (N = 48)): 2% | grade 3 drug-related anaemia (all patients (N = 48)): 2% | grade 3 drug-related dehydration (all patients (N = 48)): 6% | grade 3 drug-related fall (all patients (N = 48)): 2% | grade 3 drug-related fatigue (all patients (N = 48)): 4% | grade 4 drug-related AE (all patients (N = 48)): no drug‐related grade 4 adverse events; also recorded: no patient had a grade 4 drug‐related AE | patients with serious AEs (all patients (N = 48)): 65% | rate of on-study deaths (all patients (N = 48)): 29% | on-study deaths, number (all patients, none related to ixazomib, all related to progressive disease): 14 | patients with drug-related serious AEs (five serious AEs in four patients): 8% | incidence of drug-related grade ≥3 AEs (moderate hepatic impairment, 2.3 mg): 20% | Abdominal pain, any-grade TEAE [1]: 2 (13) n (%) | Acute renal failure, any-grade TEAE [1]: 1 (7) n (%) | Acute renal failure, grade ≥3 TEAE [1]: 1 (7) n (%) | Anaemia, any-grade TEAE [1]: 3 (20) n (%) | Anaemia, grade ≥3 TEAE [1]: 1 (7) n (%) | Any-grade AE [1]: 15 (100) n (%) | Ascites, any-grade TEAE [1]: 3 (20) n (%) | Ascites, grade ≥3 TEAE [1]: 2 (13) n (%) | Back pain, any-grade TEAE [1]: 0 n (%) | Cough, any-grade TEAE [1]: 2 (13) n (%) | Decreased appetite, any-grade TEAE [1]: 2 (13) n (%) | Dehydration, any-grade TEAE [1]: 2 (13) n (%) | Dehydration, grade ≥3 TEAE [1]: 2 (13) n (%) | Diarrhoea, any-grade TEAE [1]: 1 (7) n (%) | Dyspnoea, any-grade TEAE [1]: 3 (20) n (%) | Fatigue, any-grade TEAE [1]: 4 (27) n (%) | Fatigue, grade ≥3 TEAE [1]: 1 (7) n (%) | Grade ≥3 AE [1]: 13 (87) n (%) | Hyperbilirubinaemia, any-grade TEAE [1]: 5 (33) n (%) | Hyperbilirubinaemia, grade ≥3 TEAE [1]: 5 (33) n (%) | Hyperkalaemia, any-grade TEAE [1]: 2 (13) n (%) | Hypotension, any-grade TEAE [1]: 1 (7) n (%) | Hypotension, grade ≥3 TEAE [1]: 1 (7) n (%) | Insomnia, any-grade TEAE [1]: 2 (13) n (%) | Leukocytosis, grade ≥3 TEAE [1]: 1 (7) n (%) | Nausea, any-grade TEAE [1]: 4 (27) n (%) | Peripheral oedema, any-grade TEAE [1]: 9 (60) n (%) | Pyrexia, any-grade TEAE [1]: 2 (13) n (%) | Upper abdominal pain, any-grade TEAE [1]: 1 (7) n (%) | Vomiting, any-grade TEAE [1]: 2 (13) n (%) | discontinuation owing to acute hepatic failure [2]: 2% | discontinuation owing to acute renal failure [2]: 2% | discontinuation owing to axillary pain/groin pain [2]: 2% | discontinuation owing to confusional state [2]: 2% | discontinuation owing to peritoneal haemorrhage [2]: 2% | discontinuation owing to progression of pancreatic carcinoma [2]: 2% | Abdominal pain, any-grade TEAE (normal function 4 mg (n = 13)): 2 (15) n (%) | Acute renal failure, any-grade TEAE (normal function 4 mg (n = 13)): 0 n (%) | Acute renal failure, grade ≥3 TEAE (normal function 4 mg (n = 13)): 0 n (%) | Anaemia, any-grade TEAE (normal function 4 mg (n = 13)): 2 (15) n (%) | Anaemia, grade ≥3 TEAE (normal function 4 mg (n = 13)): 1 (8) n (%) | Any-grade AE (normal function 4 mg (n = 13)): 13 (100) n (%) | Ascites, any-grade TEAE (normal function 4 mg (n = 13)): 0 n (%) | Ascites, grade ≥3 TEAE (normal function 4 mg (n = 13)): 0 n (%) | Back pain, any-grade TEAE (normal function 4 mg (n = 13)): 2 (15) n (%) | Cough, any-grade TEAE (normal function 4 mg (n = 13)): 1 (8) n (%) | Decreased appetite, any-grade TEAE (normal function 4 mg (n = 13)): 7 (54) n (%) | Dehydration, any-grade TEAE (normal function 4 mg (n = 13)): 3 (23) n (%) | Dehydration, grade ≥3 TEAE (normal function 4 mg (n = 13)): 0 n (%) | Diarrhoea, any-grade TEAE (normal function 4 mg (n = 13)): 4 (31) n (%) | Dyspnoea, any-grade TEAE (normal function 4 mg (n = 13)): 4 (31) n (%) | Fatigue, any-grade TEAE (normal function 4 mg (n = 13)): 6 (46) n (%) | Fatigue, grade ≥3 TEAE (normal function 4 mg (n = 13)): 2 (15) n (%) | Grade ≥3 AE (normal function 4 mg (n = 13)): 6 (46) n (%) | Hyperbilirubinaemia, any-grade TEAE (normal function 4 mg (n = 13)): 0 n (%) | Hyperbilirubinaemia, grade ≥3 TEAE (normal function 4 mg (n = 13)): 0 n (%) | Hyperkalaemia, any-grade TEAE (normal function 4 mg (n = 13)): 1 (8) n (%) | Hypotension, any-grade TEAE (normal function 4 mg (n = 13)): 0 n (%) | Hypotension, grade ≥3 TEAE (normal function 4 mg (n = 13)): 0 n (%) | Insomnia, any-grade TEAE (normal function 4 mg (n = 13)): 3 (23) n (%) | Leukocytosis, grade ≥3 TEAE (normal function 4 mg (n = 13)): 0 n (%) | Nausea, any-grade TEAE (normal function 4 mg (n = 13)): 9 (69) n (%) | Peripheral oedema, any-grade TEAE (normal function 4 mg (n = 13)): 2 (15) n (%) | Pyrexia, any-grade TEAE (normal function 4 mg (n = 13)): 1 (8) n (%) | Upper abdominal pain, any-grade TEAE (normal function 4 mg (n = 13)): 2 (15) n (%) | Vomiting, any-grade TEAE (normal function 4 mg (n = 13)): 7 (54) n (%) | incidence of drug-related grade ≥3 AEs (normal hepatic function, 4 mg): 23% | incidence of peripheral neuropathy (PN) (one patient, grade 2, treatment-related, history of neuropathy): 2% | patients with rash-related AEs (seven events in total, all grade 1 or 2, none serious): Five | on-study deaths, number (severe hepatic impairment group): eight | incidence of drug-related grade ≥3 AEs (severe hepatic impairment, 1.5 mg): 5% | Abdominal pain, any-grade TEAE [3]: 2 (10) n (%) | Acute renal failure, any-grade TEAE [3]: 6 (30) n (%) | Acute renal failure, grade ≥3 TEAE [3]: 5 (25) n (%) | Anaemia, any-grade TEAE [3]: 3 (15) n (%) | Anaemia, grade ≥3 TEAE [3]: 2 (10) n (%) | Any-grade AE [3]: 20 (100) n (%) | Ascites, any-grade TEAE [3]: 3 (15) n (%) | Ascites, grade ≥3 TEAE [3]: 2 (10) n (%) | Back pain, any-grade TEAE [3]: 3 (15) n (%) | Cough, any-grade TEAE [3]: 3 (15) n (%) | Decreased appetite, any-grade TEAE [3]: 1 (5) n (%) | Dehydration, any-grade TEAE [3]: 3 (15) n (%) | Dehydration, grade ≥3 TEAE [3]: 2 (10) n (%) | Diarrhoea, any-grade TEAE [3]: 1 (5) n (%) | Dyspnoea, any-grade TEAE [3]: 4 (20) n (%) | Fatigue, any-grade TEAE [3]: 5 (25) n (%) | Fatigue, grade ≥3 TEAE [3]: 1 (5) n (%) | Grade ≥3 AE [3]: 18 (90) n (%) | Hyperbilirubinaemia, any-grade TEAE [3]: 5 (25) n (%) | Hyperbilirubinaemia, grade ≥3 TEAE [3]: 5 (25) n (%) | Hyperkalaemia, any-grade TEAE [3]: 2 (10) n (%) | Hypotension, any-grade TEAE [3]: 4 (20) n (%) | Hypotension, grade ≥3 TEAE [3]: 2 (10) n (%) | Insomnia, any-grade TEAE [3]: 1 (5) n (%) | Leukocytosis, grade ≥3 TEAE [3]: 2 (10) n (%) | Nausea, any-grade TEAE [3]: 5 (25) n (%) | Peripheral oedema, any-grade TEAE [3]: 4 (20) n (%) | Pyrexia, any-grade TEAE [3]: 4 (20) n (%) | Upper abdominal pain, any-grade TEAE [3]: 2 (10) n (%) | Vomiting, any-grade TEAE [3]: 4 (20) n (%) | Abdominal pain, any-grade TEAE (total (N = 48)): 6 (13) n (%) | Acute renal failure, any-grade TEAE (total (N = 48)): 7 (15) n (%) | Acute renal failure, grade ≥3 TEAE (total (N = 48)): 6 (13) n (%) | Anaemia, any-grade TEAE (total (N = 48)): 8 (17) n (%) | Anaemia, grade ≥3 TEAE (total (N = 48)): 4 (8) n (%) | Any-grade AE (total (N = 48)): 48 (100) n (%) | Ascites, any-grade TEAE (total (N = 48)): 6 (13) n (%) | Ascites, grade ≥3 TEAE (total (N = 48)): 4 (8) n (%) | Back pain, any-grade TEAE (total (N = 48)): 5 (10) n (%) | Cough, any-grade TEAE (total (N = 48)): 6 (13) n (%) | Decreased appetite, any-grade TEAE (total (N = 48)): 10 (21) n (%) | Dehydration, any-grade TEAE (total (N = 48)): 8 (17) n (%) | Dehydration, grade ≥3 TEAE (total (N = 48)): 4 (8) n (%) | Diarrhoea, any-grade TEAE (total (N = 48)): 6 (13) n (%) | Dyspnoea, any-grade TEAE (total (N = 48)): 11 (23) n (%) | Fatigue, any-grade TEAE (total (N = 48)): 15 (31) n (%) | Fatigue, grade ≥3 TEAE (total (N = 48)): 4 (8) n (%) | Grade ≥3 AE (total (N = 48)): 37 (77) n (%) | Hyperbilirubinaemia, any-grade TEAE (total (N = 48)): 10 (21) n (%) | Hyperbilirubinaemia, grade ≥3 TEAE (total (N = 48)): 10 (21) n (%) | Hyperkalaemia, any-grade TEAE (total (N = 48)): 5 (10) n (%) | Hypotension, any-grade TEAE (total (N = 48)): 5 (10) n (%) | Hypotension, grade ≥3 TEAE (total (N = 48)): 3 (6) n (%) | Insomnia, any-grade TEAE (total (N = 48)): 6 (13) n (%) | Leukocytosis, grade ≥3 TEAE (total (N = 48)): 3 (6) n (%) | Nausea, any-grade TEAE (total (N = 48)): 18 (38) n (%) | Peripheral oedema, any-grade TEAE (total (N = 48)): 15 (31) n (%) | Pyrexia, any-grade TEAE (total (N = 48)): 7 (15) n (%) | Upper abdominal pain, any-grade TEAE (total (N = 48)): 5 (10) n (%) | Vomiting, any-grade TEAE (total (N = 48)): 13 (27) n (%)
